Consider 37 sequences from the array DNA melting data of Ke et al. (doi:10.1101/2024.01.08.574731).

The nature of series [1]: folding enthalpy; higher = less favourable; fluorescence melt of hairpins on a sequencing array, two-state fit. The note with it: sodium 0.088 M. The gist of the method: (§1)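 Melting temperature and folding enthalpy were derived from bootstrapped two-state fits. The fitted temperatures were raised by 9.35 °C to agree with UV melts, and four replicates were combined by inverse variance. The underlying data were Cy3 fluorescence images of library hairpins, with annealed Cy3 and quencher oligos, on a sequenced MiSeq flow cell in 50 mM Na-HEPES pH 8.0, 25 mM NaCl, taken in 2.5 °C steps up to 60 °C, normalised to pre-quench Cy3 and to control constructs.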

Series [2] is described as follows: melting temperature; fluorescence melt of hairpins on a sequencing array, two-state fit, raised by 9.35 °C to match UV melts. The note with it: sodium 0.088 M. The essentials:
as §1

Turning to GAGCTAGGAAACTAACTC (((.(((....))).))), the folding enthalpy in series [1] was -19.9 kcal/mol. In addition, in series [2], the Tm came out at 30.4 °C.
With GCAGCCGAAAGGCGATGC ((((((....)))..))), the folding enthalpy in series [1] is -14.2 kcal/mol. Moreover, in series [2], the Tm stood at 53.2 °C.
As to GTGGAAGGAAACTTCCGC (.(((((....))))).), in series [1], the folding enthalpy is -24.1 kcal/mol. In series [2], the Tm came to 51.1 °C.
For GTCCCCGAAAGGGGGAC ((((((....))).))), in that order: -17.1 kcal/mol and 68.5 °C.
For GAGATGGAAACATCTC ((((((....)))))), the folding enthalpy in series [1] is -37 kcal/mol. Moreover, the Tm in series [2] was 53.5 °C.
On to GCAGGCCGAAAGGCTGC (((.(((....)))))), for which the folding enthalpy in series [1] is -22.2 kcal/mol. Moreover, the Tm in series [2] amounted to 67.3 °C.
For GAGTCTGGAAACAGACTC (((((((....))))))), in series [1], the folding enthalpy was -39.9 kcal/mol. In addition, the Tm in series [2] is 65.3 °C.
For GGCCAGCGAAAGCTTGCC (((.(((....))).))), the folding enthalpy in series [1] is -50.7 kcal/mol. In addition, in series [2], the Tm was 55.5 °C.
Regarding GCTTTCGCGAAAGCGAGC (((..(((....)))))), the folding enthalpy in series [1] is -10.6 kcal/mol. Further, the Tm in series [2] came out at 48.9 °C.
With GCCGTTCCGAAAGGAGGC (((..(((....)))))), in series [1], the folding enthalpy is -24.4 kcal/mol. Also, the Tm in series [2] came to 50.7 °C.
On the same counts, the results for GAGCCCGGAAACGGGCCC (.(((((....))))).) are -7.26 kcal/mol and 49.7 °C.
As to GGTCGCGGAAACGCAACC (((.(((....))).))), in series [1], the folding enthalpy is -33.1 kcal/mol. Further, the Tm in series [2] was 51.6 °C.
As to GTGCGTCGAAAGACCAC (((.(((....)))))), in series [1], the folding enthalpy was -29.6 kcal/mol. Also, the Tm in series [2] worked out at 56.2 °C.
On to GCCGCGCGAAAGCACAGC ((.(.((....)).).)), for which, in series [1], the folding enthalpy was -13.6 kcal/mol. Further, the Tm in series [2] came out at 46.9 °C.
As to GCCGTCGAAAGACTGGGC ((((((....)))..))), the folding enthalpy in series [1] was -26.4 kcal/mol. The Tm in series [2] was found to be 53.7 °C.
Turning to GCAAAGCGAAAGCTTGC (((.(((....)))))), the folding enthalpy in series [1] is -23.8 kcal/mol. The Tm in series [2] was determined as 64.5 °C.
Consider GAAGAGGGAAACCTCTCC (.(((((....))))).), for which the folding enthalpy in series [1] was -12.5 kcal/mol. Further, in series [2], the Tm was found to be 34.2 °C.
Turning to GGATGTGGAAACACATTC (.(((((....))))).), in series [1], the folding enthalpy is -25.7 kcal/mol. Further, the Tm in series [2] was 47.6 °C.
Consider GATCAATCCGTTGATC ((((((....)))))), for which the folding enthalpy in series [1] was -32.5 kcal/mol. Besides, in series [2], the Tm was found to be 47 °C.
Take GGCCCCGAAAGGGTGGCC ((((((....)))..))): in series [1], the folding enthalpy was -22.7 kcal/mol. Further, the Tm in series [2] came out at 61.6 °C.
Take GACATCGGAAACGATGTC (((((((....))))))): the folding enthalpy in series [1] is -44 kcal/mol. Also, the Tm in series [2] turned out to be 66.6 °C.
GGTAGACGAAAGTCGACC (((.(((....))).))): the folding enthalpy in series [1] is -39.1 kcal/mol. In addition, in series [2], the Tm was found to be 58.1 °C.
For the sequence GATCCATTCATGGATC ((((((....)))))), the folding enthalpy in series [1] was -43.5 kcal/mol. Moreover, in series [2], the Tm is 59.5 °C.
GGGCTCGAAAGAGCACCC ((((((....)))..))): the folding enthalpy in series [1] is -12.2 kcal/mol. In series [2], the Tm is 58.1 °C.
Take GACGGTGAAAACCGTC ((((((....)))))): the folding enthalpy in series [1] was -32.1 kcal/mol. The Tm in series [2] is 68.5 °C.
On to GCGAGGCGAAAGCTCCGC (((..((....))..))), for which the folding enthalpy in series [1] was -25.2 kcal/mol. Moreover, the Tm in series [2] was 60 °C.
On the same counts, the results for GCCTAGGGAAACTTAGGC (((((.(....).))))) are -31.6 kcal/mol and 47.5 °C.
In the case of GGTTGCGAAAGCAAACC ((((((....))).))), the folding enthalpy in series [1] was -20 kcal/mol. In series [2], the Tm was 61.8 °C.
On the same counts, the results for GATCACCTGCGTGATC ((((((....)))))) are -48.3 kcal/mol and 54.9 °C.
For GTGCACGAAAGTGATCAC ((((((....)))..))), in that order: -12.7 kcal/mol and 37.4 °C.
Consider GTTCGGGGAAACCCGAAC (((((((....))))))), for which, in series [1], the folding enthalpy is -39.6 kcal/mol. Besides, the Tm in series [2] turned out to be 69 °C.
For the sequence GTTATCGAAAGATTAAC ((((((....))).))), in series [1], the folding enthalpy is -15.1 kcal/mol. Besides, in series [2], the Tm was 29.5 °C.
Take GGATGACGAAAGTCCTCC (((.(((....))).))): in series [1], the folding enthalpy was -31.5 kcal/mol. Also, the Tm in series [2] is 47.1 °C.
With GGGTTTGGAAACAAACCC (((((((....))))))), the folding enthalpy in series [1] is -39.6 kcal/mol. Besides, the Tm in series [2] came to 66.8 °C.
For GATCCGCTGCCGGATC ((((((....)))))), the folding enthalpy in series [1] is -36.4 kcal/mol. Moreover, in series [2], the Tm turned out to be 57 °C.
Consider GCGATGGGAAACTGTCGC ((((..(....)..)))), for which the folding enthalpy in series [1] is -47.3 kcal/mol. Further, the Tm in series [2] was 49.2 °C.
As for GGTCACGGAAACGTGGTC (..((((....))))..), in series [1], the folding enthalpy is -16.8 kcal/mol. Also, the Tm in series [2] is 39.6 °C.
